Molecules are shown by their SMILES. Values after ≈ are worked out from the molar mass of the structure shown.

Assay [1] relates to Enterococcus faecalis. In words: In vitro antibacterial activity against Enterococcus faecalis C6291 (E. f. 1). Format: functional. In a few lines: (§1)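 MIC by agar dilution on Mueller–Hinton agar, inoculum 10⁴ CFU/spot. Reported in μg/mL.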
The test system of assay [2] is Enterococcus faecalis. The assay is described as follows: In vitro antibacterial activity against Enterococcus faecalis C6301 (E. f. 1). In kind it is functional. In a few lines:
as §1

Assay [3] has as its system Staphylococcus epidermidis. In words: In vitro antibacterial activity against Staphylococcus epidermis ATCC 1228. Format: functional. In a few lines:
as §1

The subject of assay [4] is Staphylococcus epidermidis. The assay is described as follows: In vitro antibacterial activity against Staphylococcus epidermis C2235. Format: functional. In short, it runs like this:
as §1

Assay [5] relates to Staphylococcus aureus. In words: In vitro antibacterial activity against Staphylococcus aureus. Format: functional.
Assay [6] concerns Staphylococcus aureus. The assay is described as follows: In vitro antibacterial activity against ciprofloxacin-resistant Staphylococcus aureus (CRSA). Format: functional.
Assay [7] relates to Staphylococcus aureus. In words: In vitro antibacterial activity against methicillin-resistant Staphylococcus aureus (MRSA). Format: functional.
Assay [8] concerns Staphylococcus aureus. In words: In vitro antibacterial against methicillin-susceptible Staphylococcus aureus (MSSA). Format: functional.
Assay [9] has as its system Streptococcus pyogenes. In words: In vitro antibacterial activity against Streptococcus pyogenes C6003.
For assay [10], the system named is Streptococcus pyogenes. In words: In vitro antibacterial activity against Streptococcus pyogenes ATTCC8668.
The test system of assay [11] is Enterococcus faecium. In words: In vitro antibacterial activity against vancomycin-resistant Enterococcus faecium C6487.

Turning to `CO/N=C(\C)C=C1CCN(c2ccc(N3C[C@H](CNC(C)=O)OC3=O)cc2F)CC1`, the MIC in assay [1] was determined as 8 µg/mL (≈ 19.1 µM); in assay [2], 8 µg/mL (≈ 19.1 µM); in assay [3], 8 µg/mL (≈ 19.1 µM); in assay [4], 8 µg/mL (≈ 19.1 µM); in [5] it was 16 µg/mL (≈ 38.2 µM); in [6], 16 µg/mL (≈ 38.2 µM). Further, the MIC in assay [7] amounted to 8 µg/mL (≈ 19.1 µM); in assay [8] it was 16 µg/mL (≈ 38.2 µM); in assay [9] it was 8 µg/mL (≈ 19.1 µM); in assay [10], 2 µg/mL (≈ 4.78 µM); in [11] it was 4 µg/mL (≈ 9.56 µM).

With `CC(=O)NC[C@H]1CN(c2ccc(N3CCC(=C(C#N)C#N)CC3)c(F)c2)C(=O)O1`, the MIC in [1] is 4 µg/mL (≈ 10.1 µM); in [2] it was 2 µg/mL (≈ 5.03 µM); in assay [3], 1 µg/mL (≈ 2.52 µM); in [4], 2 µg/mL (≈ 5.03 µM); in assay [5], 2 µg/mL (≈ 5.03 µM); in assay [6] it was 4 µg/mL (≈ 10.1 µM). In addition, the MIC in [7] is 2 µg/mL (≈ 5.03 µM); in assay [8] it was 4 µg/mL (≈ 10.1 µM); in assay [9], 4 µg/mL (≈ 10.1 µM); in [10] it was 1 µg/mL (≈ 2.52 µM); in assay [11], 4 µg/mL (≈ 10.1 µM).

As to `CO/N=C/C=C1CCN(c2ccc(N3C[C@H](CNC(C)=O)OC3=O)cc2F)CC1`, the MIC in assay [1] is 4 µg/mL (≈ 9.89 µM); in [2], 4 µg/mL (≈ 9.89 µM); in assay [3] it was 1 µg/mL (≈ 2.47 µM); in assay [4], 2 µg/mL (≈ 4.95 µM); in assay [5], 8 µg/mL (≈ 19.8 µM); in assay [6] it was 4 µg/mL (≈ 9.89 µM). Besides, the MIC in assay [7] amounted to 4 µg/mL (≈ 9.89 µM); in assay [8], 8 µg/mL (≈ 19.8 µM); in [9], 2 µg/mL (≈ 4.95 µM); in assay [10], 1 µg/mL (≈ 2.47 µM); in [11], 4 µg/mL (≈ 9.89 µM).

As for `CC(=O)NC[C@H]1CN(c2ccc(N3CCC(=CC(C)O)CC3)c(F)c2)C(=O)O1` (stereo not given in full), the MIC turned out to be 8 µg/mL (≈ 20.4 µM) in assay [1]; 4 µg/mL (≈ 10.2 µM) in assay [2]; 2 µg/mL (≈ 5.11 µM) in assay [3]; 4 µg/mL (≈ 10.2 µM) in assay [4]; 8 µg/mL (≈ 20.4 µM) in assay [5]; 8 µg/mL (≈ 20.4 µM) in [6]. Further, the MIC was 4 µg/mL (≈ 10.2 µM) in [7]; 16 µg/mL (≈ 40.9 µM) in assay [8]; 8 µg/mL (≈ 20.4 µM) in assay [9]; 2 µg/mL (≈ 5.11 µM) in assay [10]; 4 µg/mL (≈ 10.2 µM) in [11].

Take `CC(=O)NC[C@H]1CN(c2ccc(N3CCC(=C/C=N/O)CC3)c(F)c2)C(=O)O1`: the MIC in assay [1] was 4 µg/mL (≈ 10.2 µM); in [2], 4 µg/mL (≈ 10.2 µM); in assay [3] it was 1 µg/mL (≈ 2.56 µM); in assay [4], 4 µg/mL (≈ 10.2 µM); in assay [5], 8 µg/mL (≈ 20.5 µM); in assay [6], 8 µg/mL (≈ 20.5 µM). The MIC in [7] was determined as 4 µg/mL (≈ 10.2 µM); in [8] it was 8 µg/mL (≈ 20.5 µM); in [9], 4 µg/mL (≈ 10.2 µM); in assay [10], 2 µg/mL (≈ 5.12 µM); in assay [11] it was 4 µg/mL (≈ 10.2 µM).

For the compound `CC(=O)NC[C@H]1CN(c2ccc(N3CCC(=CC=O)CC3)c(F)c2)C(=O)O1`, the minimal inhibitory concentration (MIC) in [1] is 8 µg/mL (≈ 21.3 µM); in [2], 4 µg/mL (≈ 10.7 µM); in assay [3], 1 µg/mL (≈ 2.66 µM); in [4] it was 2 µg/mL (≈ 5.33 µM); in [5], 8 µg/mL (≈ 21.3 µM); in [6], 4 µg/mL (≈ 10.7 µM). The MIC in [7] was 4 µg/mL (≈ 10.7 µM); in assay [8] it was 8 µg/mL (≈ 21.3 µM); in assay [9] it was 8 µg/mL (≈ 21.3 µM); in assay [10] it was 2 µg/mL (≈ 5.33 µM); in assay [11], 8 µg/mL (≈ 21.3 µM).

Take `CCOC(=O)C(C#N)=C1CCN(c2ccc(N3C[C@H](CNC(C)=O)OC3=O)cc2F)CC1`: the MIC in assay [1] was determined as 4 µg/mL (≈ 9 µM); in assay [2], 2 µg/mL (≈ 4.5 µM); in assay [3], 1 µg/mL (≈ 2.25 µM); in [4], 2 µg/mL (≈ 4.5 µM); in assay [5] it was 4 µg/mL (≈ 9 µM); in assay [6] it was 4 µg/mL (≈ 9 µM). Further, the MIC in assay [7] is 4 µg/mL (≈ 9 µM); in [8], 4 µg/mL (≈ 9 µM); in assay [9], 4 µg/mL (≈ 9 µM); in [10], 1 µg/mL (≈ 2.25 µM); in assay [11], 2 µg/mL (≈ 4.5 µM).

With `CC(=O)NC[C@H]1CN(c2ccc(N3CCC(=C/C(C)=N/O)CC3)c(F)c2)C(=O)O1`, the minimum inhibitory concentration (MIC) was 4 µg/mL (≈ 9.89 µM) in assay [1]; 4 µg/mL (≈ 9.89 µM) in assay [2]; 1 µg/mL (≈ 2.47 µM) in assay [3]; 4 µg/mL (≈ 9.89 µM) in assay [4]; 8 µg/mL (≈ 19.8 µM) in [5]; 8 µg/mL (≈ 19.8 µM) in assay [6]. Also, the MIC in assay [7] amounted to 4 µg/mL (≈ 9.89 µM); in assay [8], 8 µg/mL (≈ 19.8 µM); in [9] it was 4 µg/mL (≈ 9.89 µM); in assay [10], 1 µg/mL (≈ 2.47 µM); in assay [11], 4 µg/mL (≈ 9.89 µM).

Regarding `CC(=O)NC[C@H]1CN(c2ccc(N3CCC(=C(C#N)C#N)C3)c(F)c2)C(=O)O1`, the MIC was determined as 16 µg/mL (≈ 41.7 µM) in assay [2]; 4 µg/mL (≈ 10.4 µM) in assay [3]; 4 µg/mL (≈ 10.4 µM) in assay [4]; 8 µg/mL (≈ 20.9 µM) in [5]; 8 µg/mL (≈ 20.9 µM) in [6]; 16 µg/mL (≈ 41.7 µM) in assay [11].

In the case of `CCOC(=O)/C(C#N)=C1/CCN(c2ccc(N3C[C@H](CNC(C)=O)OC3=O)cc2F)C1`, the minimum inhibitory concentration (MIC) in assay [2] was 32 µg/mL (≈ 74.3 µM); in assay [3], 8 µg/mL (≈ 18.6 µM); in [4], 8 µg/mL (≈ 18.6 µM); in assay [5], 16 µg/mL (≈ 37.2 µM); in assay [6] it was 16 µg/mL (≈ 37.2 µM); in assay [11], 16 µg/mL (≈ 37.2 µM).

Values taken from ChEMBL document CHEMBL1136089, “Synthesis and in vitro activity of new methylenepiperidinyl and methylenepyrrolidinyl oxazolidinone antibacterial agents” (Bioorg Med Chem Lett, 2003).
